Active and inactive are the calls of the source. The calls are words filed in the database; no cut-off is given here.
Legend:
HT-29 = assay: Antiproliferative activity against human HT29 cells after 96 hrs by microculture tetrazolium assay; settings: HT-29, 96 h
L1210 [1] = assay: Antiproliferative activity against mouse L1210 cells after 48 hrs by microculture tetrazolium assay; type: functional, cell-based; settings: L1210, 48 h
Outline: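 L1210 cells grown in RPMI 1640 with 10% fetal calf serum, 2 mM L-glutamine, penicillin/streptomycin and 10 mM Hepes (pH 7.4). Exposed for 48 h (four doubling times) to nine serial dilutions, each in triplicate. Read-out was microculture tetrazolium assay. IC50 is the concentration that cut optical density by 50% versus untreated controls.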

[2] = target: T1, Serine/threonine-protein kinase Chk1 (Homo sapiens) (UniProt O14757); assay: Inhibition of human Chk1 expressed in sf9-baculovirus system at 10 uM
T1 sequence (whole entry): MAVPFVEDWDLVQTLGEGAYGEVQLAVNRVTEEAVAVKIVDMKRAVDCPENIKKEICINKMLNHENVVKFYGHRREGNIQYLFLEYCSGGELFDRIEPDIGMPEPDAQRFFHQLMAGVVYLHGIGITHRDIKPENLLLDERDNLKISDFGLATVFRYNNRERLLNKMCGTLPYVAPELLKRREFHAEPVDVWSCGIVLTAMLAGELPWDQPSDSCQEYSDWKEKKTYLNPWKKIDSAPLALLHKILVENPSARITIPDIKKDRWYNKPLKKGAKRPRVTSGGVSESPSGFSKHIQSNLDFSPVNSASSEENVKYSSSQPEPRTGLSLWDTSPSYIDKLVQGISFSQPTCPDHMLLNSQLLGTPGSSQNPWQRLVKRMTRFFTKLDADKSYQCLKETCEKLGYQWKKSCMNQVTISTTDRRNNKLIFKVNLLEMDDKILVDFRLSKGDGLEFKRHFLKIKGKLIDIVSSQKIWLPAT

[3] = target: T2, Serine/threonine-protein kinase Chk1 (Homo sapiens, UniProt O14757); assay: Inhibition of human Chk1 expressed in sf9-baculovirus system
T2 sequence (O14757 whole entry): T1 sequence (whole entry)
Outline: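 Kinase was GST-tagged Chk1 purified from extracts of Sf9 cells infected with a GST-Chk1 baculovirus. Assay format followed a published method.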

L1210 [4] = assay: Toxicity against mouse L1210 cells at 20 uM; type: functional, cell-based
L1210 [5] = assay: Cell cycle arrest in mouse L1210 cells by accumulation at G2M phase at 1 uM after 21 hrs by flow cytometry; type: functional
Outline: (§1)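 L1210 cells at 2.5 × 10⁵ cells/mL incubated 21 h with various compound concentrations. Fixed in 70% ethanol, washed, then stained 30 min in D-PBS containing RNAse and propidium iodide. DNA content analysed by flow cytometry.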

L1210 [6] = assay: Cell cycle arrest in mouse L1210 cells by accumulation at G1 phase at 1 uM after 21 hrs by flow cytometry; type: functional
Outline: as §1

L1210 [7] = assay: Cell cycle arrest in mouse L1210 cells by accumulation at G2M phase at 5 uM after 21 hrs by flow cytometry; type: functional
Outline: as §1

Row | SMILES | IC50 (HT-29) [µM] | IC50 (L1210 [1]) [nM] | inhibition [2] [%] | IC50 [3] [nM] | Activity (L1210 [4]) | Activity (L1210 [5]) [%] | Activity (L1210 [6]) [%] | Activity (L1210 [7]) [%]
1 | CN(C)CCN1C(=O)c2c(c3c4cnccc4[nH]c3c3[nH]c4ccccc4c23)C1=O | 3.8 | 470 | 49.4 |  |  |  |  | 
2 | CN1C(=O)c2c(c3c4ccccc4n([C@@H]4O[C@H](COCc5ccccc5)[C@@H](OCc5ccccc5)[C@H](OCc5ccccc5)[C@H]4OCc4ccccc4)c3c3[nH]c4ccncc4c23)C1=O |  | > 100000 | 49 |  |  |  |  | 
3 | CN1C(=O)c2c(c3c4cnccc4[nH]c3c3[nH]c4cc(OCc5ccccc5)ccc4c23)C1=O | 2 | 600 | 27 |  |  |  |  | 
4 | CN(C)CCN1C(=O)c2c(c3c4cnccc4[nH]c3c3[nH]c4cc(OCc5ccccc5)ccc4c23)C1=O | 2.9 | 1400 | 32.7 |  |  |  |  | 
5 | O=C1NC(=O)c2c1c1c3cnccc3[nH]c1c1[nH]c3ccc(O)cc3c21 | > 100 | 80700 | 99.1 | 27 |  |  |  | 
6 | O=C1NC(=O)c2c1c1c3ccc(O)cc3[nH]c1c1[nH]c3ccncc3c21 | > 100 | 3300 | 98.7 | 14 |  |  |  | 
7 | CN1C(=O)c2c(c3c4cc5c(cc4[nH]c3c3[nH]c4ccncc4c23)OCO5)C1=O | 3.35 | 495 | 26.7 |  |  |  |  | 
8 | CN1C(=O)c2c(c3c4ccccc4n([C@@H]4O[C@H](CO)[C@@H](O)[C@H](O)[C@H]4O)c3c3[nH]c4cc[n+](Cc5ccccc5)cc4c23)C1=O | 63.7 | 12800 | 51.4 |  |  |  |  | 
9 | CN(C)CCN1C(=O)c2c(c3c4cc(OCc5ccccc5)ccc4[nH]c3c3[nH]c4ccncc4c23)C1=O | 19.5 | 16300 | 17.6 |  |  |  |  | 
10 | CN1C(=O)c2c(c3c4cnccc4[nH]c3c3[nH]c4cc(O)ccc4c23)C1=O | 16.2 | 2700 | 66.6 | 5000 | Active |  |  | 
11 | CN(C)CCN1C(=O)c2c(c3c4cc5c(cc4[nH]c3c3[nH]c4ccncc4c23)OCO5)C1=O | 1.76 | 195 | 6.7 |  |  | 62 |  | 
12 | CN(C)CCN1C(=O)c2c(c3c4cc(O)ccc4[nH]c3c3[nH]c4ccncc4c23)C1=O | 50.9 | 2600 | 48.9 |  |  |  |  | 
13 | CC(=O)OC[C@H]1O[C@@H](n2c3ccccc3c3c4c(c5c6c[n+](Cc7ccccc7)ccc6[nH]c5c32)C(=O)N(C)C4=O)[C@H](OC(C)=O)[C@@H](OC(C)=O)[C@@H]1OC(C)=O | > 100 | 14300 | 46.5 |  |  |  |  | 
14 | O=C1NC(=O)c2c1c1c3ccccc3[nH]c1c1[nH]c3ccncc3c21 | 1.5 | 600 | 98.6 | 5000 |  |  | 60 | 
15 | O=C1NC(=O)c2c1c1c3ccc(OCc4ccccc4)cc3[nH]c1c1[nH]c3ccncc3c21 | 32.4 | 1100 | 95.9 | 72 |  |  |  | 43
16 | CN1C(=O)c2c(c3c4cc(O)ccc4[nH]c3c3[nH]c4ccncc4c23)C1=O | > 100 | 11900 | 38.5 |  |  |  |  | 
17 | O=C1NC(=O)c2c1c1c3cnccc3[nH]c1c1[nH]c3ccc(OCc4ccccc4)cc3c21 | 7.6 | 1500 | 90.6 | 1320 |  |  |  | 

Reference: ChEMBL document CHEMBL1157170, “Novel 5-azaindolocarbazoles as cytotoxic agents and Chk1 inhibitors” (Bioorg Med Chem, 2008)
